From ChEMBL document CHEMBL1817581, “Synthesis, antibacterial evaluation and QSAR studies of 7-[4-(5-aryl-1,3,4-oxadiazole-2-yl)piperazinyl] quinolone derivatives” (2011)

How the values were obtained:
Staphylococcus aureus = experiment: Antibacterial activity against Staphylococcus aureus subsp. aureus MTCC 1430 after 24 hrs by NCCLS M7-A6 serial dilution method; assay type: functional
Summary of the method: (§1)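 Two-fold tube dilution in culture medium; compounds dissolved in DMSO and diluted to final concentrations starting from 10 μg/ml until MIC reached. Incubated 24 h at 30 °C. MIC taken as the lowest concentration completely inhibiting growth, reported as pMIC (negative log of molar MIC). Medium plus DMSO was the negative control, ciprofloxacin the positive control. Run in triplicate.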

Escherichia coli = experiment: Antibacterial activity against Escherichia coli MTCC 739 after 24 hrs by NCCLS M7-A6 serial dilution method; assay type: functional; summary of the method: as §1
Bacillus subtilis = experiment: Antibacterial activity against Bacillus subtilis MTCC 2423 after 24 hrs by NCCLS M7-A6 serial dilution method; parameters: unit not given here

CCn1cc(C(=O)O)c(=O)c2cc(F)c(N3CCN(c4nnc(-c5ccccc5)o4)CC3)cc21
-logMIC (Staphylococcus aureus): 2.58 | -logMIC (Escherichia coli): 2.65 | -logMIC (Bacillus subtilis): 2.58

O=C(O)c1cn(C2CC2)c2cc(N3CCN(c4nnc(-c5cccc([N+](=O)[O-])c5)o4)CC3)c(F)cc2c1=O
-logMIC (Staphylococcus aureus): 2.24 | -logMIC (Escherichia coli): 2.17 | -logMIC (Bacillus subtilis): 2.28

COc1c(N2CCN(c3nnc(-c4ccc([N+](=O)[O-])cc4)o3)C(C)C2)c(F)cc2c(=O)c(C(=O)O)cn(C3CC3)c12 (stereo unspecified)
-logMIC (Staphylococcus aureus): 3.61 | -logMIC (Escherichia coli): 3.24 | -logMIC (Bacillus subtilis): 3.11

CCn1cc(C(=O)O)c(=O)c2cc(F)c(N3CCN(c4nnc(-c5ccc([N+](=O)[O-])c([N+](=O)[O-])c5)o4)CC3)cc21
-logMIC (Staphylococcus aureus): 3.24 | -logMIC (Escherichia coli): 3.63 | -logMIC (Bacillus subtilis): 3.87

COc1ccc(-c2nnc(N3CCN(c4cc5c(cc4F)c(=O)c(C(=O)O)cn5C4CC4)CC3)o2)cc1
-logMIC (Staphylococcus aureus): 3.12 | -logMIC (Escherichia coli): 3.2 | -logMIC (Bacillus subtilis): 3.09

COc1ccc(-c2nnc(N3CCN(c4c(F)cc5c(=O)c(C(=O)O)cn(C6CC6)c5c4OC)CC3C)o2)cc1OC (stereo unspecified)
-logMIC (Staphylococcus aureus): 3.36 | -logMIC (Escherichia coli): 3.27 | -logMIC (Bacillus subtilis): 3.27

CCn1cc(C(=O)O)c(=O)c2cc(F)c(N3CCN(c4nnc(-c5ccccc5Cl)o4)CC3)cc21
-logMIC (Staphylococcus aureus): 3.21 | -logMIC (Escherichia coli): 3.6 | -logMIC (Bacillus subtilis): 3.21

O=C(O)c1cn(C2CC2)c2cc(N3CCN(c4nnc(-c5ccccc5)o4)CC3)c(F)cc2c1=O
-logMIC (Staphylococcus aureus): 3.26 | -logMIC (Escherichia coli): 3.22 | -logMIC (Bacillus subtilis): 3.87

COc1c(N2CCN(c3nnc(-c4cccc([N+](=O)[O-])c4)o3)C(C)C2)c(F)cc2c(=O)c(C(=O)O)cn(C3CC3)c12 (stereo unspecified)
-logMIC (Staphylococcus aureus): 3.25 | -logMIC (Escherichia coli): 3.55 | -logMIC (Bacillus subtilis): 3.55

CCn1cc(C(=O)O)c(=O)c2cc(F)c(N3CCN(c4nnc(-c5ccc([N+](=O)[O-])cc5)o4)CC3)cc21
-logMIC (Staphylococcus aureus): 3.63 | -logMIC (Escherichia coli): 3.24 | -logMIC (Bacillus subtilis): 3.63

O=C(O)c1cn(C2CC2)c2cc(N3CCN(c4nnc(-c5ccc([N+](=O)[O-])c([N+](=O)[O-])c5)o4)CC3)c(F)cc2c1=O
-logMIC (Staphylococcus aureus): 2.95 | -logMIC (Escherichia coli): 3.65 | -logMIC (Bacillus subtilis): 3.25

COc1ccc(-c2nnc(N3CCN(c4c(F)cc5c(=O)c(C(=O)O)cn(C6CC6)c5c4OC)CC3C)o2)cc1 (stereo unspecified)
-logMIC (Staphylococcus aureus): 3.17 | -logMIC (Escherichia coli): 3.07 | -logMIC (Bacillus subtilis): 3.09

CCn1cc(C(=O)O)c(=O)c2cc(F)c(N3CCN(c4nnc(-c5ccc(OC)c(OC)c5)o4)CC3)cc21
-logMIC (Staphylococcus aureus): 2.43 | -logMIC (Escherichia coli): 2.68 | -logMIC (Bacillus subtilis): 2.43

O=C(O)c1cn(C2CC2)c2cc(N3CCN(c4nnc(-c5ccccc5Cl)o4)CC3)c(F)cc2c1=O
-logMIC (Staphylococcus aureus): 2.43 | -logMIC (Escherichia coli): 2.43 | -logMIC (Bacillus subtilis): 2.38

COc1c(N2CCN(c3nnc(-c4ccccc4)o3)C(C)C2)c(F)cc2c(=O)c(C(=O)O)cn(C3CC3)c12 (stereo unspecified)
-logMIC (Staphylococcus aureus): 3.62 | -logMIC (Escherichia coli): 2.94 | -logMIC (Bacillus subtilis): 3.54

CCn1cc(C(=O)O)c(=O)c2cc(F)c(N3CCN(c4nnc(-c5cccc([N+](=O)[O-])c5)o4)CC3)cc21
-logMIC (Staphylococcus aureus): 2.84 | -logMIC (Escherichia coli): 2.69 | -logMIC (Bacillus subtilis): 2.84

O=C(O)c1cn(C2CC2)c2cc(N3CCN(c4nnc(-c5ccc([N+](=O)[O-])cc5)o4)CC3)c(F)cc2c1=O
-logMIC (Staphylococcus aureus): 2.63 | -logMIC (Escherichia coli): 2.32 | -logMIC (Bacillus subtilis): 2.32

COc1c(N2CCN(c3nnc(-c4ccc([N+](=O)[O-])c([N+](=O)[O-])c4)o3)C(C)C2)c(F)cc2c(=O)c(C(=O)O)cn(C3CC3)c12 (stereo unspecified)
-logMIC (Staphylococcus aureus): 2.64 | -logMIC (Escherichia coli): 3.66 | -logMIC (Bacillus subtilis): 2.96

CCn1cc(C(=O)O)c(=O)c2cc(F)c(N3CCN(c4nnc(-c5ccc(OC)cc5)o4)CC3)cc21
-logMIC (Staphylococcus aureus): 3.2 | -logMIC (Escherichia coli): 3.5 | -logMIC (Bacillus subtilis): 3.2

COc1ccc(-c2nnc(N3CCN(c4cc5c(cc4F)c(=O)c(C(=O)O)cn5C4CC4)CC3)o2)cc1OC
-logMIC (Staphylococcus aureus): 2.91 | -logMIC (Escherichia coli): 2.67 | -logMIC (Bacillus subtilis): 2.67

COc1c(N2CCN(c3nnc(-c4ccccc4Cl)o3)C(C)C2)c(F)cc2c(=O)c(C(=O)O)cn(C3CC3)c12 (stereo unspecified)
-logMIC (Staphylococcus aureus): 3.24 | -logMIC (Escherichia coli): 3.17 | -logMIC (Bacillus subtilis): 3.24

O=C(O)c1cn(C2CC2)c2cc(N3CCNCC3)c(F)cc2c1=O [CIPROFLOXACIN]
-logMIC (Staphylococcus aureus): 3.16 | -logMIC (Escherichia coli): 3.52 | -logMIC (Bacillus subtilis): 3.16
